In assay [1] the target is Serine/threonine-protein kinase pim-2 (Homo sapiens) (UniProt Q9P1W9). As to the kind of experiment: Binding affinity to human PIM2 at 500 nM by cell-based competition binding assay relative to control in presence of DTT.
For assay [2], the target named is Mitogen-activated protein kinase kinase kinase 4 (Homo sapiens) (UniProt Q9Y6R4). As to the kind of experiment: Binding affinity to human MAP3K4 at 500 nM by cell-based competition binding assay relative to control in presence of DTT. Put shortly:
(§1)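 Competition binding screen (Ambit) across a panel of 90 kinases, scoring test ligand displacement of each kinase's binding relative to control. The screen ran under reducing conditions with 7.5 mM DTT.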

Assay [3] concerns the target Cyclin-dependent kinase 7 (Homo sapiens) (UniProt P50613). The experiment in a line: Binding affinity to human CDK7 at 500 nM by cell-based competition binding assay relative to control in presence of DTT. Put shortly:
(§2)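 Commercial (Ambit) competitive kinase-binding panel of 90 kinases measured the binding profile. Run under reducing conditions of 7.5 mM DTT. Binding is expressed relative to control.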

The target of assay [4] is Serine/threonine-protein kinase pim-3 (Homo sapiens) (UniProt Q86V86). As to the kind of experiment: Binding affinity to human PIM3 at 500 nM by cell-based competition binding assay relative to control in presence of DTT.
For assay [5], the target named is Tyrosine-protein kinase ABL1 (Homo sapiens) (UniProt P00519). The experiment in a line: Binding affinity to human ABL1 at 500 nM by cell-based competition binding assay relative to control in presence of DTT. Put shortly:
(§3)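 Kinase binding profiling ran on a commercial (Ambit) competitive binding screen against a panel of 90 kinases. The screen used reducing conditions with 7.5 mM DTT. To withstand the DTT, the bivalent ligand was tested as its amide isostere, with the disulfide replaced. A staurosporine derivative carrying a 3 β-alanine linker was run as the reference compound.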

For assay [6], the target named is Focal adhesion kinase 1 (Homo sapiens) (UniProt Q05397). The experiment in a line: Binding affinity to human PTK2 at 500 nM by cell-based competition binding assay relative to control in presence of DTT.
Assay [7] concerns the target Tyrosine-protein kinase receptor UFO (Homo sapiens) (UniProt P30530). As to the kind of experiment: Binding affinity to human AXL at 200 nM by cell-based competition binding assay relative to control in presence of DTT. Put shortly:
as §3

Assay [8] deals with T1, 3-phosphoinositide-dependent protein kinase 1 (Homo sapiens) (UniProt O15530).
T1 sequence (whole entry): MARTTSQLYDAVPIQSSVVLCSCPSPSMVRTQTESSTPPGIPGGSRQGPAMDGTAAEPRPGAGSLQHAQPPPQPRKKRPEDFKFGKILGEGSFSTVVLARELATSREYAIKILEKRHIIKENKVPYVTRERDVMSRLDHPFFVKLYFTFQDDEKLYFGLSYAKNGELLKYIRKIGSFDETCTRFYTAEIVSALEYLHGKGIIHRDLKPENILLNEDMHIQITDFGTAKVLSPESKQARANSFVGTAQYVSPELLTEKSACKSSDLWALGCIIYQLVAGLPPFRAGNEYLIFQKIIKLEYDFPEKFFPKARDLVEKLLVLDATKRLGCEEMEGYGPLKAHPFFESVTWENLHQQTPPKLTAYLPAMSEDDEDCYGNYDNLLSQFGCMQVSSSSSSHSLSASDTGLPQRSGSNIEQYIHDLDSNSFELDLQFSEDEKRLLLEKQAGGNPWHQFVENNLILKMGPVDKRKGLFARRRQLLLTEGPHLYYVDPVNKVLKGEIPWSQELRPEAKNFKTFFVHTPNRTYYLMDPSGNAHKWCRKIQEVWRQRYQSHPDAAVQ
The experiment in a line: Binding affinity to human PDPK1 at 200 nM by cell-based competition binding assay relative to control in presence of DTT.

The target of assay [9] is Mitogen-activated protein kinase 9 (Homo sapiens) (UniProt P45984). As to the kind of experiment: Binding affinity to human JNK2 at 200 nM by cell-based competition binding assay relative to control in presence of DTT. Put shortly:
as §1

Assay [10] concerns the target Mitogen-activated protein kinase 10 (Homo sapiens) (UniProt P53779). The experiment in a line: Binding affinity to human JNK3 at 200 nM by cell-based competition binding assay relative to control in presence of DTT. Put shortly: as §1
For assay [11], the target named is RAC-alpha serine/threonine-protein kinase (Homo sapiens) (UniProt P31749). The experiment in a line: Binding affinity to human AKT1 at 200 nM by cell-based competition binding assay relative to control in presence of DTT. Put shortly: as §3
For assay [12], the system named is Serine/threonine-protein kinase B-raf (Homo sapiens), P15056 [V600E]. As to the kind of experiment: Binding affinity to human BRAF V600E mutant at 200 nM by cell-based competition binding assay relative to control in presence of DTT. Put shortly: as §3
Assay [13] has as its target ALK tyrosine kinase receptor (Homo sapiens) (UniProt Q9UM73). The experiment in a line: Binding affinity to human ALK at 50 nM by cell-based competition binding assay relative to control in presence of DTT. In outline: as §3
The target of assay [14] is Serine/threonine-protein kinase PLK1 (Homo sapiens) (UniProt P53350). As to the kind of experiment: Binding affinity to human PLK1 at 50 nM by cell-based competition binding assay relative to control in presence of DTT.
For assay [15], the target named is Serine/threonine-protein kinase B-raf (Homo sapiens) (UniProt P15056). As to the kind of experiment: Binding affinity to human BRAF at 50 nM by cell-based competition binding assay relative to control in presence of DTT. In outline: as §3
In assay [16] the target is Mitogen-activated protein kinase kinase kinase 4 (Homo sapiens) (UniProt Q9Y6R4). The experiment in a line: Binding affinity to human MAP3K4 at 50 nM by cell-based competition binding assay relative to control in presence of DTT. Put shortly:
as §1

Assay [17] has as its target Casein kinase I isoform gamma-2 (Homo sapiens) (UniProt P78368). The experiment in a line: Binding affinity to human CSNK1G2 at 50 nM by cell-based competition binding assay relative to control in presence of DTT. In outline:
as §2

Assay [18] has as its system Tyrosine-protein kinase ABL1 (Homo sapiens), P00519 [E255K]. As to the kind of experiment: Binding affinity to human ABL1 E255K mutant at 50 nM by cell-based competition binding assay relative to control in presence of DTT. Put shortly: as §3

*1 amine or outer side, *2 acyl side, *3 side chain or, on linkers, in order; H or OH if unused. Where a SMILES comes first, the peptide text is derived from it. Bridges are numbered along the chain shown (N, C = ends). [ ]: non-standard residue; d: D form. The star is where a group is joined. Staurosporine = CO[C@@H]1[C@H](N(C)*)C[C@H]2O[C@]1(C)n1c3ccccc3c3c4c(c5c6ccccc6n2c5c31)C(=O)NC4; Suc = O=C(CCC(=O)[*:2])[*:1]; Dap = NC[C@H](N)C(=O)O; βAla = NCCC(=O)O

Chain of Mitogen-activated protein kinase kinase kinase 4 (Homo sapiens) (Q9Y6R4 whole entry): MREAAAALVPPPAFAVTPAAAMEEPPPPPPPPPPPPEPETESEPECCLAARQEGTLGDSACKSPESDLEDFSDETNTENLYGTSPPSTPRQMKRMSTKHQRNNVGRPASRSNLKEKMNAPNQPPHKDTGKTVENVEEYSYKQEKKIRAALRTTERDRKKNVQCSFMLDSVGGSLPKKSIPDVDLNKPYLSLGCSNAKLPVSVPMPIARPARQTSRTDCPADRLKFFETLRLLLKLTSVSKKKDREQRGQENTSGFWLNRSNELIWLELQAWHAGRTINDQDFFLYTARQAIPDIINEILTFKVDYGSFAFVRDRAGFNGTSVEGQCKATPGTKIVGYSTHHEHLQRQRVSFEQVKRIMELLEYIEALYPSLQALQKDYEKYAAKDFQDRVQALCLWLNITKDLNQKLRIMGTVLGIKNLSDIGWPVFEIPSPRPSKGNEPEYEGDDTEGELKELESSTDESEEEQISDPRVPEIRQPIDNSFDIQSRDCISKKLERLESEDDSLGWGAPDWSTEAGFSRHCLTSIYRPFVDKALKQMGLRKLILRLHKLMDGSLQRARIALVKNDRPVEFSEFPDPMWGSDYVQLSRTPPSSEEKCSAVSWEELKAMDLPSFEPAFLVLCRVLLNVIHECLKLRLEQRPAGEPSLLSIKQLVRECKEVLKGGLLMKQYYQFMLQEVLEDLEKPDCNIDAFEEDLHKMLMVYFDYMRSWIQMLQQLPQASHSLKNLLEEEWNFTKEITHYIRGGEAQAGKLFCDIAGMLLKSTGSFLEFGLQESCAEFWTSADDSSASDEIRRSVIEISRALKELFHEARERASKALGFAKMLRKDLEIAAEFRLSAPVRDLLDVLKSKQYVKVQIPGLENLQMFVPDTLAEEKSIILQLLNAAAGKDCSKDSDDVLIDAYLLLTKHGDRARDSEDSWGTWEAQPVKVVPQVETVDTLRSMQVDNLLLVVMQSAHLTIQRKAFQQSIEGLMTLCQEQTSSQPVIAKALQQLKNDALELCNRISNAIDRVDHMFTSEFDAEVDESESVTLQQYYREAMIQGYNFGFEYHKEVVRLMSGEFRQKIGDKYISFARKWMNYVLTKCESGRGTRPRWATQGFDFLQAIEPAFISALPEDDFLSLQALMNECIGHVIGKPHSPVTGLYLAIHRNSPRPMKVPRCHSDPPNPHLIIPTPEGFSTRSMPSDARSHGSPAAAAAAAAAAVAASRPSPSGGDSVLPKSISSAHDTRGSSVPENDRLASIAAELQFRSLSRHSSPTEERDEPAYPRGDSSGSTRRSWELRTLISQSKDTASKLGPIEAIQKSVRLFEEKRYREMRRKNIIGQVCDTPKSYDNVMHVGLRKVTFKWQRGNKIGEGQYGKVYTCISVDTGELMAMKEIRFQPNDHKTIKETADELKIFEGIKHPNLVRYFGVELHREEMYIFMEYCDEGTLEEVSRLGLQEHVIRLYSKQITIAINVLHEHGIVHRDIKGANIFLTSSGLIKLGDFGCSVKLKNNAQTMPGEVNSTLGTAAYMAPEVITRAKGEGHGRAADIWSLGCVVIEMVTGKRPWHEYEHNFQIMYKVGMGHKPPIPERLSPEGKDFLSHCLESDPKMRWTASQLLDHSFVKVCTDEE
Chain of Mitogen-activated protein kinase 10 (Homo sapiens) (P53779 whole entry): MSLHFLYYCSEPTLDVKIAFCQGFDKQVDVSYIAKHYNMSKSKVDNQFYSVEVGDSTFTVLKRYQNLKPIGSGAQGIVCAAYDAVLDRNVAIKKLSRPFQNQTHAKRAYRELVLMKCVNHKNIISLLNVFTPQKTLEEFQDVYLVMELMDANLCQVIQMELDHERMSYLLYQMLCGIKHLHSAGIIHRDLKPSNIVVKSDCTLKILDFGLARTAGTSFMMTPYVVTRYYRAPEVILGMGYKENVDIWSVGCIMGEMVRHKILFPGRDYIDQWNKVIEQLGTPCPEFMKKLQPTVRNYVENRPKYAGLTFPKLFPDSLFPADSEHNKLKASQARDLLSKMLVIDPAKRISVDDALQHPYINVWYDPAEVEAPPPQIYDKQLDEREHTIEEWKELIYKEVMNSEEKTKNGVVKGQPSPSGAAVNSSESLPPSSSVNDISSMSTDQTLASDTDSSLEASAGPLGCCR
Chain of Casein kinase I isoform gamma-2 (Homo sapiens) (P78368 whole entry, looked up, canonical isoform): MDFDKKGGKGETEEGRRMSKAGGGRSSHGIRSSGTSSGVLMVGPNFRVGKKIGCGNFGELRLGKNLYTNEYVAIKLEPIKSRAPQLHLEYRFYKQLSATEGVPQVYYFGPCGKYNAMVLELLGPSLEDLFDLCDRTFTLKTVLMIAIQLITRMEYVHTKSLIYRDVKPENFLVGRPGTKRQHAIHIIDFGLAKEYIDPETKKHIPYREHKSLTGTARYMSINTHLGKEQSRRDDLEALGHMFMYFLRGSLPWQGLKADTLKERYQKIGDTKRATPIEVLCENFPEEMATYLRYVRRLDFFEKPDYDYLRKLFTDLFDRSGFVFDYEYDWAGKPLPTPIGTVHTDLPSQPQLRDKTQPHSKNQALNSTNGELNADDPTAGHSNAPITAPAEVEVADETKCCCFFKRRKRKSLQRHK
Chain of Serine/threonine-protein kinase B-raf (Homo sapiens) (P15056 whole entry): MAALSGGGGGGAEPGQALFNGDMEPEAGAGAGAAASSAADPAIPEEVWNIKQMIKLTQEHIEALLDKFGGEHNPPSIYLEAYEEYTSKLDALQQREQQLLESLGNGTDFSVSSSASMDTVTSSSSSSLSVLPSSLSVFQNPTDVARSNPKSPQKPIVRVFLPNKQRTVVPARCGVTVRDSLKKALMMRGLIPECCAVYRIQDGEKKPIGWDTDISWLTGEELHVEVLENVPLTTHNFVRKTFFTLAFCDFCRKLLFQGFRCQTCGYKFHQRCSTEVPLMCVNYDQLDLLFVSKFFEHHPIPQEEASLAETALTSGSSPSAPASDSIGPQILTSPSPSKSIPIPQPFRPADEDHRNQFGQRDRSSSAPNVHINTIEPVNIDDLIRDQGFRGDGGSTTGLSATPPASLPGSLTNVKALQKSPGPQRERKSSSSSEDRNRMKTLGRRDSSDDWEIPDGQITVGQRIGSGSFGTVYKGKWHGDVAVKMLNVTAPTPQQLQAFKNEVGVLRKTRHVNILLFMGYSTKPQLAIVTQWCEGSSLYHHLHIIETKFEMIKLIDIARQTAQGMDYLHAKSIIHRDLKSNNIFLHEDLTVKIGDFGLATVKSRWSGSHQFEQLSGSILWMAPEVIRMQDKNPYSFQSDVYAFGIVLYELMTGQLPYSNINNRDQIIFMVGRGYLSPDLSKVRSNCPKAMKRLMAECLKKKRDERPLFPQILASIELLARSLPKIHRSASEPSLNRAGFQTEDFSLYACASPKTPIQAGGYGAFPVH
Chain of Tyrosine-protein kinase ABL1 (Homo sapiens), P00519 [E255K] (P00519 whole entry E255K): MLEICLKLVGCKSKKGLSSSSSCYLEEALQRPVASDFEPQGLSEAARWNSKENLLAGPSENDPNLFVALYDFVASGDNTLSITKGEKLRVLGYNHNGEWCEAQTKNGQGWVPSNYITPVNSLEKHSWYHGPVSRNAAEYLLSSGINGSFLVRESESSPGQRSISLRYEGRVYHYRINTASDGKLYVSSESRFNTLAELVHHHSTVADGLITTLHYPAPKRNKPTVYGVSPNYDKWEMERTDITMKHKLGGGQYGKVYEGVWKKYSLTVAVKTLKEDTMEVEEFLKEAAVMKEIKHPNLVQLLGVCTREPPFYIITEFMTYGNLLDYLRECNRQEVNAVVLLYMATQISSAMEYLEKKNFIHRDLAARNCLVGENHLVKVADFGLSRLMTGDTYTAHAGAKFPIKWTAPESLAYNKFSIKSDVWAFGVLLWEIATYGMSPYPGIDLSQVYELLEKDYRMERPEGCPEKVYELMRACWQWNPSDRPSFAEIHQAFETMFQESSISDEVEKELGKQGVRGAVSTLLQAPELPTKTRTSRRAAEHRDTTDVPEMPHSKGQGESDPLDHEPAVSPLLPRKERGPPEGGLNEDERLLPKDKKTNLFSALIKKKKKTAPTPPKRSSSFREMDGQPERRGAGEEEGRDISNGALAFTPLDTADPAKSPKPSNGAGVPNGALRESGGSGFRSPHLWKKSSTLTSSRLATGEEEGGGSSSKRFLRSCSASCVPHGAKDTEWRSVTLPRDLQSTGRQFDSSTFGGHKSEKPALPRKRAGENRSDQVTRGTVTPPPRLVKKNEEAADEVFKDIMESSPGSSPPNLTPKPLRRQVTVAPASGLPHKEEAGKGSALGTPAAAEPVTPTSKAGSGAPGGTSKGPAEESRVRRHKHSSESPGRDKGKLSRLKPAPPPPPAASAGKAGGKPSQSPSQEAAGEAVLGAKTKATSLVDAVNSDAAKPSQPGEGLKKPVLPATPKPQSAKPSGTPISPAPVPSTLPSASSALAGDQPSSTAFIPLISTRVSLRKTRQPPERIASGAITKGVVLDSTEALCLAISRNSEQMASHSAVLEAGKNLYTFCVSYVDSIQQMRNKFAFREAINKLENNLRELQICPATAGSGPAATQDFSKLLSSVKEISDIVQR
Chain of Serine/threonine-protein kinase pim-2 (Homo sapiens) (Q9P1W9 whole entry, looked up): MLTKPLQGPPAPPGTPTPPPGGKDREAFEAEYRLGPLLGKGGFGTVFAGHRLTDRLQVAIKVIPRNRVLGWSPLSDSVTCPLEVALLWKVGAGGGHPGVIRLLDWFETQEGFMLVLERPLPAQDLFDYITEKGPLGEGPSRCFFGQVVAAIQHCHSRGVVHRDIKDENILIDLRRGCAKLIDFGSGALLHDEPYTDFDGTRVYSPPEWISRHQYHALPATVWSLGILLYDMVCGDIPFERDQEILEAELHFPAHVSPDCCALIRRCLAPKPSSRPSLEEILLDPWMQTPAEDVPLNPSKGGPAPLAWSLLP
Chain of Tyrosine-protein kinase ABL1 (Homo sapiens) (P00519 whole entry): as the sequence (P00519 whole entry E255K) above, with K255E counted along it

Turning to `CO[C@@H]1[C@H](N(C)C(=O)CCC(=O)NCCC(=O)NCCC(=O)NCCC(N)=O)C[C@H]2O[C@]1(C)n1c3ccccc3c3c4c(c5c6ccccc6n2c5c31)C(=O)NC4`, the Activity in [1] came to 100%; in [2], 95%; in [3], 100%; in [4] it was 10%; in [5], 68%; in assay [6], 65%.

As for `CO[C@@H]1[C@H](N(C)C(=O)CCC(=O)NCCC(=O)NCCC(=O)NCCC(=O)NCCC(=O)NCCC(=O)NCCC(=O)NCCC(=O)N[C@H]2CSSC[C@@H](C(=O)NCC(N)=O)NC(=O)CNC(=O)[C@H](Cc3ccccc3)NC(=O)[C@H](C(C)C)NC(=O)[C@H](CCCNC(=N)N)NC(=O)[C@H](Cc3ccccc3)NC(=O)[C@H](C(C)C)NC2=O)C[C@H]2O[C@]1(C)n1c3ccccc3c3c4c(c5c6ccccc6n2c5c31)C(=O)NC4` ({Staurosporine-Suc-βAla-βAla-βAla-βAla-βAla-βAla-βAla}-CVFRVFGCG-NH2; disulfide 1-8), the Activity in assay [7] was found to be 58%; in assay [8], 16%; in assay [9], 89%; in assay [10] it was 65%; in assay [11] it was 100%; in [12], 100%.

For the compound `CO[C@@H]1[C@H](N(C)C(=O)CCC(=O)NCCC(=O)NCCC(=O)NCCC(=O)NCCC(=O)NCCC(=O)NCCC(=O)NCCC(=O)N[C@H]2CNC(=O)C[C@@H](C(N)=O)NC(=O)CNC(=O)[C@H](Cc3ccccc3)NC(=O)[C@H](C(C)C)NC(=O)[C@H](CCCNC(=N)N)NC(=O)[C@H](Cc3ccccc3)NC(=O)[C@H](C(C)C)NC2=O)C[C@H]2O[C@]1(C)n1c3ccccc3c3c4c(c5c6ccccc6n2c5c31)C(=O)NC4` ({Staurosporine-Suc-βAla-βAla-βAla-βAla-βAla-βAla-βAla}-[Dap]VFRVFGD-NH2; lactam 1-8), the Activity in assay [13] amounted to 92%; in assay [14] it was 100%; in assay [15], 96%; in [16], 96%; in assay [17], 100%; in [18], 97%.

Source of the values: ChEMBL document CHEMBL1152541, “Staurosporine tethered peptide ligands that target cAMP-dependent protein kinase (PKA): optimization and selectivity profiling” (Bioorg Med Chem, 2009).
